Assay results collected from several papers.
Lines come from different studies, so protocols differ.
Target: Mitogen-activated protein kinase 12 (MAPK12, Homo sapiens, UniProt P53778)
Sequence (P53778 1-367, as in one of the studies): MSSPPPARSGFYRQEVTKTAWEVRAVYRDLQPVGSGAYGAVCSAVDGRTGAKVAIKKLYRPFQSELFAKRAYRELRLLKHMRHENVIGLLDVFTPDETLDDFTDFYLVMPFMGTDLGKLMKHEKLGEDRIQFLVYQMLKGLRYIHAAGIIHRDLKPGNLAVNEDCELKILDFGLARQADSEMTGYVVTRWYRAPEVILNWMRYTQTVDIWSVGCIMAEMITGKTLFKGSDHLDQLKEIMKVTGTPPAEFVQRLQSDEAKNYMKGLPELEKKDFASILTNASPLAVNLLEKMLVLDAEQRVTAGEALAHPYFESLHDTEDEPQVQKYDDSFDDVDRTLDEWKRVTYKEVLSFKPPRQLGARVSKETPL

read-out | method | tested at | remaining binding | SMILES
cell-free assay | competition with immobilised ligand | 0.1 µM | 100% | Cn1cc(Cl)c2c(Oc3c(F)cc(Nc4cc(Cl)nc(N)n4)cc3F)ccnc21
binding |  | 1 µM | 65% | c1cnn2ncc(-c3ccnc(N4CCC45COC5)n3)c2c1
cell-free assay | competition with immobilised ligand | 1 µM | 68% | CC1=C(C#N)C(c2ccc3c(c2)c(NC(=O)c2ccccc2C)nn3C)C(C#N)=C(C)N1
binding |  | 1 µM | 100% | F[C@@H]1CCN(c2nccc(-c3cnn4ncccc34)n2)C1
binding | competition with immobilised ligand | 1 µM | 100% | O=C(c1ccc(Nc2ncc(Cl)c(-c3ccc(Cl)s3)n2)cc1)N1CCC(N2CCCC2)CC1
cell-free assay | competition with immobilised ligand | 1 µM | 96% | CNC(=O)Nc1ccc2c(c1)[C@@]1(CC2)OC(=O)N(CC(=O)N(Cc2ccc(F)cc2)[C@@H](C)C(F)(F)F)C1=O
binding | competition with immobilised ligand | 1 µM | 96% | C=CC(=O)N1CCC(C(=O)NCC(=O)N2CCN(c3nc(-c4cnc(N)nc4C(F)F)nc(N4CCOCC4)n3)CC2)CC1
binding |  | 1 µM | 47% | C[C@@H]1CCN(c2nccc(-c3cnn4ncccc34)n2)C1
binding | competition with immobilised ligand | 1 µM | 100% | O=C(NCC1CCOCC1)c1n[nH]cc1NC(=O)c1c(F)cccc1F
binding | competition with immobilised ligand | 1 µM | 88% | O=C(c1ccc(Nc2nccc(-c3cc4ccccc4s3)n2)cc1)N1CCC(N2CCCC2)CC1
binding |  | 1 µM | 100% | CN(c1nccc(-c2cnn3ncccc23)n1)C1CC1
binding | competition with immobilised ligand | 1 µM | 31.2% | Cc1cc(Nc2nccc(C)n2)cc(-c2cnc([C@@]3(O)CC[C@H](C(=O)O)C(C)(C)C3)s2)c1
binding |  | 1 µM | 100% | COc1ccnn2ncc(-c3ccnc(N(C)C)n3)c12
binding | competition with immobilised ligand | 10 µM | 84% | c1cncc(-c2cccc(Nc3nccc(NC4CCCCC4)n3)c2)c1
cell-free assay | competition with immobilised ligand | 5 µM | 96% | COc1ncc2cc3ccccc3nc2c1C#N
binding | competition with immobilised ligand | 1 µM | 100% | Cc1nc(N2CC[C@@H](O)C2)ncc1-c1cc(C(F)(F)F)cc2[nH]ncc12
binding | competition with immobilised ligand | 1 µM | 100% | COc1cnc(Nc2cccc(S(N)(=O)=O)c2)nc1N1CCN(c2ccccc2)C(=O)C1
cell-free assay | competition with immobilised ligand | 0.1 µM | 100% | Cc1c[nH]c2nccc(Oc3c(F)cc(Nc4cc(Cl)nc(N)n4)cc3F)c12
binding |  | 1 µM | 60% | CN(C)c1nccc(-c2cnn3ncccc23)n1
binding | competition with immobilised ligand | 1 µM | 86% | O=C(c1ccc(Nc2ncc(Cl)c(-c3cc4ccccc4s3)n2)cc1)N1CCC(N2CCCC2)CC1
